Measured values from ChEMBL document CHEMBL1799966, “Synthesis and anticancer activity of oxindole derived imidazo[1,5-a]pyrazines” (Eur J Med Chem, 2011).
The source made the active and inactive calls. The calls are words filed in the database; no cut-off is given here.

Key:
A498 = test: Cytotoxicity against human A498 cells; assay type: functional
Summary of the method: (§1)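 NCI 60-cell panel second-stage testing by NCI standard procedures. Compound was dissolved in DMSO and tested at five 10-fold dilutions: 10^-4, 10^-5, 10^-6, 10^-7 and 10^-8 M.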

A549 [1] = test: Induction of cell cycle arrest in human A549 cells assessed as accumulation at S phase at 6.5 uM after 48 hrs by propidium iodide staining-based FACS analysis (reference value: 19.21 %); assay type: functional
Summary of the method: (§2)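 A549 cells (1 × 10^6) in six-well plates received 6.5 µM (final) for 24 h or 48 h. Floating and adherent cells were fixed in 70% ethanol, washed in PBS, then stained for 20 min with 50 µg/mL propidium iodide in hypotonic citrate/Triton X-100 buffer with DNase-free RNase A. Cells were analysed by FACS.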

NCI-H226 = test: Cytotoxicity against human NCI-H226 cells; assay type: functional; summary of the method: as §1
M14 = test: Cytotoxicity against human M14 cells; assay type: functional; summary of the method: as §1
A549 [2] = test: Induction of apoptosis in human A549 cells assessed as pre-necrotic cells at 6.5 uM after 24 hrs using Annexin V-FITC and PI staining by flow cytometry (reference value: 0.5 %); assay type: functional
ACHN = test: Cytotoxicity against human ACHN cells; assay type: functional; summary of the method: as §1
EKVX = test: Cytotoxicity against human EKVX cells; assay type: functional; summary of the method: as §1
K562 = test: Cytotoxicity against human K562 cells; assay type: functional; summary of the method: as §1
A549 [3] = test: Induction of apoptosis in human A549 cells assessed as pre-necrotic cells at 6.5 uM after 48 hrs using Annexin V-FITC and PI staining by flow cytometry (reference value: 0.5 %); assay type: functional
OVCAR-3 = test: Cytotoxicity against human OVCAR3 cells; assay type: functional; summary of the method: as §1
NCI-H522 = test: Cytotoxicity against human NCI-H522 cells; assay type: functional; summary of the method: as §1
SF-539 = test: Cytotoxicity against human SF539 cells; assay type: functional; summary of the method: as §1
786-0 = test: Cytotoxicity against human 786-0 cells; assay type: functional; summary of the method: as §1
SF-295 = test: Cytotoxicity against human SF295 cells; assay type: functional; summary of the method: as §1
SNB-75 = test: Cytotoxicity against human SNB75 cells; assay type: functional
Summary of the method: (§3)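 NCI 60-cell-line panel protocol. Primary screen used a single 10^-5 M concentration with 48 h incubation, and percent growth was read against untreated cells by sulforhodamine B protein staining. The five-dose follow-up used a DMSO solution at five 10-fold dilutions from 10^-4 to 10^-8 M.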

HT-29 = test: Cytotoxicity against human HT-29 cells; assay type: functional; summary of the method: as §1
A549 [4] = test: Induction of cell cycle arrest in human A549 cells assessed as accumulation at G0/G1 phase at 6.5 uM after 48 hrs by propidium iodide staining-based FACS analysis (reference value: 56.26 %); assay type: functional; summary of the method: as §2
A549 [5] = test: Induction of apoptosis in human A549 cells assessed as viable cells at 6.5 uM after 48 hrs using Annexin V-FITC and PI staining by flow cytometry (reference value: 11.1 %); assay type: functional; conditions: A549, 48 h, read-out: Activity
HCT-15 = test: Cytotoxicity against human HCT15 cells; assay type: functional; summary of the method: as §1
RXF 393 = test: Cytotoxicity against human RXF393 cells; assay type: functional; summary of the method: as §1
A549 [6] = test: Induction of apoptosis in human A549 cells assessed as cytoplasmic condensation at 6.5 uM after 24 to 48 hrs by Hoechst 33342 staining; assay type: functional, cell-based
Summary of the method: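 A549 cells were grown 24 h on coverslips at 10,000 cells, then exposed to 6.5 µM for 24 h and 48 h, with 0.001% DMSO vehicle controls. Hoechst 33342 (0.5 µg/mL) with 4% paraformaldehyde was applied for 30 min at 37 °C. Random fields were examined by fluorescence microscopy, scoring relative fluorescence and nuclear fragmentation.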

COLO 205 = test: Cytotoxicity against human COLO205 cells; assay type: functional; summary of the method: as §1
OVCAR-4 = test: Cytotoxicity against human OVCAR4 cells; assay type: functional; summary of the method: as §1
NCI-H460 = test: Cytotoxicity against human NCI-H460 cells; assay type: functional; summary of the method: as §1
OVCAR-8 = test: Cytotoxicity against human OVCAR8 cells; assay type: functional; summary of the method: as §1
A549 [7] = test: Induction of cell cycle arrest in human A549 cells assessed as accumulation at G2/M phase at 6.5 uM after 24 hrs by propidium iodide staining-based FACS analysis (reference value: 20.92 %); assay type: functional; summary of the method: as §2
NCI-H23 = test: Cytotoxicity against human NCI-H23 cells; assay type: functional; summary of the method: as §1
NCI/ADR-RES = test: Cytotoxicity against human NCI/ADR-RES cells; assay type: functional; summary of the method: as §1
A549 [8] = test: Induction of cell cycle arrest in human A549 cells assessed as accumulation at S phase at 6.5 uM after 24 hrs by propidium iodide staining-based FACS analysis (reference value: 19.21 %); assay type: functional; summary of the method: as §2
A549 [9] = test: Induction of apoptosis in human A549 cells assessed as late apoptotic cells at 6.5 uM after 24 hrs using Annexin V-FITC and PI staining by flow cytometry (reference value: 85.7 %); assay type: functional
UO-31 = test: Cytotoxicity against human UO31 cells; assay type: functional; summary of the method: as §3
IGROV-1 = test: Cytotoxicity against human IGROV1 cells; assay type: functional; summary of the method: as §1
DU-145 = test: Cytotoxicity against human DU145 cells; assay type: functional; summary of the method: as §1
MCF7 = test: Cytotoxicity against human MCF7 cells; assay type: functional; summary of the method: as §1
SN12C = test: Cytotoxicity against human SN12C cells; assay type: functional; summary of the method: as §3

Compound `O=C1Nc2ccccc2/C1=C\c1nc(-c2ccccc2F)n2ccccc12` has a GI50 (A498) of 2.81 µM, an Activity (A549 [1]) of 5.74% and a GI50 (NCI-H226) of 4.78 µM. For the same compound, the GI50 (M14) was 5.65 µM, the Activity (A549 [2]) was 0.1% and the GI50 (ACHN) was 3.3 µM. For the same compound, the GI50 (EKVX) was 10.6 µM, the GI50 (K562) was 6.35 µM and the Activity (A549 [3]) was 0.9%. For the same compound, the GI50 (OVCAR-3) was 1.9 µM, the GI50 (NCI-H522) was 2.18 µM and the GI50 (SF-539) was 3.1 µM. For the same compound, the GI50 (786-0) was 3.44 µM, the GI50 (SF-295) was 3.65 µM and the GI50 (SNB-75) was 1.79 µM. For the same compound, the GI50 (HT-29) was 3.5 µM, the Activity (A549 [4]) was 75.85% and the viability at 6.5 µM (A549 [5]) was 8.3%. The GI50 (HCT-15) was 13 µM, the GI50 (RXF 393) was 3.41 µM and the Activity (A549 [6]) was “Active”. The GI50 (COLO 205) was 4.08 µM, the GI50 (OVCAR-4) was 1.81 µM and the GI50 (NCI-H460) was 2.17 µM. For the same compound, the GI50 (OVCAR-8) was 2.49 µM, the Activity (A549 [7]) was 17.46% and the GI50 (NCI-H23) was 4.55 µM. The GI50 (NCI/ADR-RES) was 3.36 µM, the Activity (A549 [8]) was 13.51% and the Activity (A549 [9]) was 7.2%. For the same compound, the GI50 (UO-31) was 2.12 µM, the GI50 (IGROV-1) was 2.04 µM and the GI50 (DU-145) was 3.26 µM. For the same compound, the GI50 (MCF7) was 2.1 µM and the GI50 (SN12C) was 4.32 µM.
